The text below walks through data of ChEMBL document CHEMBL4041513, “In silico identification, design and synthesis of novel piperazine-based antiviral agents targeting the hepatitis C virus helicase” (Eur J Med Chem, 2017).

pEC50, pIC50, pKd: −log10 of the molar value. Activity calls are given as the source filed them. The calls are words filed in the database; no cut-off is given here.

A short description of data set [1]: Inhibition of HCV NS3 helicase DNA unwinding activity using fluorescent DNA substrate by molecular beacon assay. On the set-up: species or system Hepacivirus hominis. The gist of the method: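 Molecular beacon unwinding reaction: 25 mM MOPS pH 6.5, 1.25 mM MgCl2, 5% DMSO, 5 µg/ml BSA, 0.01% Tween20, 0.05 mM DTT, 5 nM fluorescent DNA substrate, 12.5 nM NS3h, 1 mM ATP. Duplicate two-fold dilutions spanned 1 mM to 0.78 µM. Data normalised to no-inhibitor and no-enzyme controls; IC50 from variable-slope Hill fit.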

Data set [2] can be described thus: Selectivity index, ratio of CC50 for human HuH5.2 cells to EC50 for HCV genotype 1b infected in human HuH5.2 cells with persistent I389luc-ubi-neo/NS3-3'/5.1 replicon. (Replicon systems follow genome replication, usually without infectious particles.)
Data set [3] is described as follows: Inhibition of HCV NS3 helicase ATP hydrolysis activity in presence of poly(U) RNA. Also noted: species or system Hepacivirus hominis. The gist of the method: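 ATPase run with RNA: 25 mM MOPS pH 6.5, 1.25 mM MgCl2, 15 µM poly(U), 6 nM NS3h, 5 µg/mL BSA, 0.001% Tween 20. Duplicate two-fold compound series from 1 mM to 0.78 µM; normalised to no-inhibitor and no-enzyme controls; IC50 from variable Hill-slope fit. A separate poly(U) titration gave K_RNA, fit assuming unchanged Vmax.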

The subject of data set [4] is Hepatitis C virus. Description: Antiviral activity against HCV genotype 1b infected in human HuH5.2 cells with persistent I389luc-ubi-neo/NS3-3'/5.1 replicon after 72 hrs by luciferase reporter gene assay. The data set is classed as functional, cell-based, Hepacivirus hominis. Particulars: Huh-5-2, 72 h. In a few lines: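 Huh 5-2 cells carrying the genotype 1b I389luc-ubi-neo/NS3-3'/5.1 replicon were seeded at 6 500 cells/well in Geneticin-free DMEM/10% FCS and left overnight. Compounds from DMSO stocks were added in a four-step 1-to-5 series for the first screen or an eight-step 1-to-2 series for dose-response curves, then 72 h at 37 °C. Luciferase luminescence after lysis, as % of untreated controls, gave EC50; mean of ≥2 experiments.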

Data set [5] is described as follows: Cytotoxicity against human HuH5.2 cells assessed as reduction in cell viability after 72 hrs by MTS assay. In kind it is cell-based, Huh-5-2. In a few lines: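 Huh 5-2 cells carrying the genotype 1b I389luc-ubi-neo/NS3-3'/5.1 replicon were seeded at 6 500 cells/well in medium without Geneticin one day ahead. Compounds (DMSO stock) were added as 1:5 four-step or 1:2 eight-step dilutions for 72 h at 37 °C.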
In general terms: Tetrazolium assays rely on reduction of a dye to a coloured formazan, in cell work by metabolically active cells.

Data set [6] is described as follows: Inhibition of DNA oligonucleotide binding to HCV NS3 helicase. Also noted: species or system Hepacivirus hominis. The gist of the method:
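Compounds run in duplicate two-fold series from 1 mM to 0.78 µM; normalised to no-inhibitor and no-enzyme controls; IC50 by variable Hill-slope dose-response fit.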

In data set [7] the test system is Hepacivirus hominis. The experiment in a line: Selectivity ratio of inhibition of DNA oligonucleotide binding to HCV NS3 helicase to inhibition of HCV NS3 helicase ATP hydrolysis activity.
Data set [8] is described as follows: Binding affinity to HCV genotype 2A JFH1 protease domain truncated NS3 helicase by fluorescence assay. Also noted: species or system Hepatitis C virus JFH-1. The gist of the method:
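Intrinsic tryptophan fluorescence titration (ex 280 nm, em 340 nm) of NS3h, the JFH1 genotype 2a NS3 helicase domain without protease, at 100 nM, with compound alone as reference. Intensities corrected for dilution and inner-filter effects, then globally fit to a quadratic binding equation for Kd.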

Data set [9] has as its system Hepacivirus hominis. The experiment in a line: Inhibition of HCV NS3 helicase ATP hydrolysis activity at 1 mM in absence of poly(U) RNA.

For `CC(C)(C)c1ccc(S(=O)(=O)NCCCN2CCN(CCCNS(=O)(=O)c3ccc(C(C)(C)C)cc3)CC2)cc1`, the negative logarithm of the IC50 (pIC50) in data set [1] is 3.51; in [3], 3.23; in data set [6], less than 3.00. Further, the “Ratio CC50/EC50” value in [2] came out at 11.2. Further, the pEC50 in data set [4] was 5.06. In addition, in [4], the EC90 turned out to be 42.9 µM. Further, the CC50 at 72 h in data set [5] was 97.2 µM.

As for `O=S(=O)(NCCCN1CCN(CCCNS(=O)(=O)c2ccc(Cl)cc2)CC1)c1ccc(Cl)cc1`, the negative-log IC50 (pIC50) in [1], in data set [3] and in [6] was less than 3.00 in each case. In addition, the “Ratio CC50/EC50” value in data set [2] is listed as >13.2 - 14. The pEC50 in [4] is 4.86 to 4.89. In addition, the 50% cytotoxic concentration (CC50) at 72 h in [5] was more than 182 µM.

With `CC(C)(C)c1ccc(S(=O)(=O)NCCCN2CCN(CCCNS(=O)(=O)c3ccc(-c4ccccc4)cc3)CC2)cc1`, the pIC50 was 4.05 in [1], 4.68 in data set [3] and 3.70 in data set [6]. Also, the “Ratio CC50/EC50” value in [2] turned out to be 3.7. Moreover, the Selectivity ratio in [7] was determined as 10. Further, the pKd in data set [8] was 6.24. For the same molecule, the inhibition result in data set [9] is “inactive”. Moreover, in data set [4], the pEC50 was 5.89. In addition, in data set [4], the 90% effect concentration (EC90) amounted to 3.05 µM. Moreover, the CC50 at 72 h in data set [5] amounted to 4.78 µM.

One may read the pIC50 as the negative decadic logarithm of the IC50, by convention in mol/L. Usually pEC50 stands for −log10 of the EC50, conventionally taken in molar units. As usually defined, the EC90 is the point of the concentration-response curve where the effect stands at 90%. A lower EC90 goes with an effect from little substance. As a reminder, the CC50 is the concentration giving 50% cytotoxicity. A word on the pKd: it is the Kd on a negative log10 scale, so that one unit is a factor of ten. Read a high pKd as a small Kd.
